Test results from paper PMC10173165 (Journal of Advanced Research, 2022).
Substitutions are numbered along the chain they refer to. In names and notes the source's numbering stands. Blank lines part the entries; values can stand above or below the molecule they belong to. Ends that are not written are not given here.

Tests used:
[1] = target: T1, (His)6-MED23_391–582 / FITC-ELF3_129–145 (Homo sapiens, UniProt Q9ULK4); test: Fluorescence polarization assay; format: binding; details: negative control
T1 sequence (Q9ULK4 391-582): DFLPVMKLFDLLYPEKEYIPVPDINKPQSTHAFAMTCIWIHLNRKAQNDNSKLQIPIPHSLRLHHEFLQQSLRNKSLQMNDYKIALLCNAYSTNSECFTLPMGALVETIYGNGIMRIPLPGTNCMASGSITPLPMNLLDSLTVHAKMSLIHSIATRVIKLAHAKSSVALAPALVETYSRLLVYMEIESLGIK

NCI-N87 xenograft = test: NCI-N87 tumor xenograft with IHC; format: in vivo, athymic nude mice
Outline: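 Female athymic nude mice (5 weeks old) received 5 × 10^6 NCI-N87 cells s.c. in PBS into the right flank and were randomised at 90–100 mm3 (n = 5/group). Dosing was 4 mg/kg i.v. in DMAC/Tween80/saline (5:10:85), six times at 3-day intervals. Caliper volume (L × W2)/2 was followed to day 28. Paraffin tumour sections were stained for HER2 and Ki-67 (DAB), with IHC score = intensity × fraction (0–300) over 10 fields per sample.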

[2] = Genotoxicity safety assessment
[3] = Intravenous and oral pharmacokinetic profile; format: in vivo, ICR mice; details: male, ICR, mouse, plasma
(His)6-MED23_(391–582) = target: T2, (His)6-MED23_(391–582) (human, UniProt Q9ULK4 391-582); test: fluorescence polarisation
T2 sequence: T1 sequence (Q9ULK4 391-582)

Nluc-ELF3^WT = target: T3, Nluc-ELF3^WT (human, UniProt P78545-1 1-371); test: split reporter
T3 sequence: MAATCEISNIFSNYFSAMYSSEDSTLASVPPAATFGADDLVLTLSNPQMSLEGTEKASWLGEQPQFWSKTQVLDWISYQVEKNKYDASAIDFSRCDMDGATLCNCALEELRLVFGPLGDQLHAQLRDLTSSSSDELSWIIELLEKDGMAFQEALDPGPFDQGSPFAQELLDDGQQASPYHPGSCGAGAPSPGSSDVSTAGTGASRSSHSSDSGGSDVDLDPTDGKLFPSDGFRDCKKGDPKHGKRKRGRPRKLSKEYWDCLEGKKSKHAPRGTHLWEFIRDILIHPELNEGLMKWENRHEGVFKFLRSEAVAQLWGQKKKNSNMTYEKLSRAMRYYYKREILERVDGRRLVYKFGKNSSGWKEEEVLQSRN

[4] = 4 mg/kg IV, compared to untreated control

Molecule: CC(=O)N1N=C(c2cccc(O)c2)CC1c1ccc(Cl)cc1 (stereo not drawn) [Compound 15]
Tumor growth (NCI-N87 xenograft; 4 mg/kg IV every 3 days): significant tumor growth retardation | Decrease in proliferation marker Ki67 (IHC) (NCI-N87 xenograft; [4]): 4.5 fold | Reduction of HER2 level in the tumor (IHC) (NCI-N87 xenograft; [4]): 1.8 fold | Genotoxicity [2]: no association of genotoxicity | half-life ([3]; iv): 9.74 ± 2.76 h | bioavailability ([3]; po): 25.1% | half-life ([3]; po): 10.9 ± 11 h

B1: FITC-labeled ELF3_(129–145) peptide (peptide)
peptide: TSSSSDELSWIIELLEK
modifications: also: FITC label, position not given here
binding result ((His)6-MED23_(391–582)): binds

B2: Cluc-MED23_(391-582)^WT (domain or fragment)
chain: T1 sequence (Q9ULK4 391-582)
fold change of luciferase activity relative to control (Nluc-ELF3^WT): 5.2 fold

More lines, now with the values ahead:

Change of FP signal [1]: made no such changes
Molecule: COc1ccc(C2CC(c3ccccc3O)=NN2C(C)=O)c2ccccc12 (stereo not drawn) [Compound 18]

fold change of luciferase activity relative to control (Nluc-ELF3^WT): 4.8 fold
B3: Cluc-MED23_(391-582)^K397A (domain or fragment)
chain: T1 sequence (Q9ULK4 391-582) with K7A

fold change of luciferase activity vs control (Nluc-ELF3^WT): 6 fold
B4: Cluc-MED23_(391-462) (domain or fragment)
chain: DFLPVMKLFDLLYPEKEYIPVPDINKPQSTHAFAMTCIWIHLNRKAQNDNSKLQIPIPHSLRLHHEFLQQSL
